In one data set the test system is RAW264.7. As to the kind of experiment: Inhibition of NO production in INFgamma-stimulated mouse RAW264.7 cells measured after 24 hrs by Griess reaction method. Format: functional, cell-based. Conditions: RAW264.7, 24 h. In short, it runs like this: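 RAW 264.7 mouse macrophages were seeded at 30,000 cells/well in triplicate. The next day they were pre-treated for 2 h with DMSO or compound (0–200 nM), then stimulated with IFN-γ for 24 h. Medium NO was measured by Griess reagent and viability by WST-1. IC₅₀ came from suppression of IFN-γ-induced NO normalized to viability.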
A general note: The Griess reaction detects nitrite, a stable product of nitric oxide.

Data set [1] addresses NAD(P)H dehydrogenase [quinone] 1 (Mus musculus) (UniProt Q64669). As to the kind of experiment: Induction of NQO1 activity in mouse Hepa-1c1c7 cells assessed as concentration require to double the specific enzyme activity after 48 hrs. Type of data set: cell-based. The essentials: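 Hepa1c1c7 murine hepatoma cells were seeded at 10,000 cells/well and grown 24 h, then exposed to serial dilutions for 48 h. NQO1 specific enzyme activity was measured, and potency was taken as the concentration that doubles it (CD). Each concentration used eight replicate wells; SD was 5–10%.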

For data set [2], the target named is T1, Heme oxygenase 1 (Mus musculus) (UniProt P14901).
T1 sequence (whole entry): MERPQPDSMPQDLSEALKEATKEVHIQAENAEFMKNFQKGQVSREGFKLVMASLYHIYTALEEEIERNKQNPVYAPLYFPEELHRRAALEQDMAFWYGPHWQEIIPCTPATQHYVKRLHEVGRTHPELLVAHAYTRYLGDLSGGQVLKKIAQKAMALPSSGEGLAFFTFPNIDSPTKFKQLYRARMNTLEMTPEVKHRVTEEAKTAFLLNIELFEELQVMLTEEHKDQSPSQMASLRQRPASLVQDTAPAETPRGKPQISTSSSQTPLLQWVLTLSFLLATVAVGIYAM
The experiment in a line: Induction of HO1 activity in mouse RAW264.7 cells at 30 to 100 nM after 16 hrs. Type of data set: cell-based. The essentials: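 RAW 264.7 mouse macrophages were plated at 100,000 cells/well and treated the next day with DMSO or compound for 16 h (overnight). Cells were harvested in tricine sample buffer with b-ME. Lysates were run on SDS–PAGE and immunoblotted for HO-1, with GAPDH as the reference protein.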

Data set [3] is described as follows: Stability of the compound at 4 degC. Type of data set: physicochemical.

Calls of active or inactive are those of the source. The rule behind the calls is not given here.

Chain of NAD(P)H dehydrogenase [quinone] 1 (Mus musculus) (Q64669 whole entry): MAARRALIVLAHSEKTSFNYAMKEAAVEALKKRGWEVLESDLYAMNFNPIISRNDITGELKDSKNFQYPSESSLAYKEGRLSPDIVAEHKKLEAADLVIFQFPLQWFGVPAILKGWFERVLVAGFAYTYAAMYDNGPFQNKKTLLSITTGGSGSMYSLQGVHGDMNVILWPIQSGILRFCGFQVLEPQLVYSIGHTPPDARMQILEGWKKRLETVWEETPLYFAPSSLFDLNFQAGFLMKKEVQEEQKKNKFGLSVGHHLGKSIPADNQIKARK

Turning to `CC1(C)CC[C@]2(C(=O)n3cnc(C#Cc4ccccc4)c3)CC[C@]3(C)[C@H](C(=O)C=C4[C@@]5(C)C=C(C#N)C(=O)C(C)(C)[C@@H]5CC[C@]43C)[C@@H]2C1`, in the data set on RAW264.7, the IC50 – broadly, the concentration needed to halve the response being measured – is 7.8 nM.

Turning to `CC#Cc1nc(C)cn1C(=O)[C@]12CCC(C)(C)C[C@H]1[C@H]1C(=O)C=C3[C@@]4(C)C=C(C#N)C(=O)C(C)(C)[C@@H]4CC[C@@]3(C)[C@]1(C)CC2`, in the data set with RAW264.7, the IC50 came out at 2 nM. For the same molecule, the CD in data set [1] is 0.4 nM. Also, in data set [2], the result was Active. In data set [3], this molecule gave a Stability of 3 yr.

In turn, `CC1(C)CC[C@]2(C(=O)n3ccnc3)CC[C@]3(C)[C@H](C(=O)C=C4[C@@]5(C)C=C(C#N)C(=O)C(C)(C)[C@@H]5CC[C@]43C)[C@@H]2C1` showed an IC50 with RAW264.7 of 0.6 nM. Moreover, the CD in data set [1] amounted to 0.2 nM. The molecule also had a Stability in data set [3] of 1 yr.

`C#Cc1cn(C(=O)[C@]23CCC(C)(C)C[C@H]2[C@H]2C(=O)C=C4[C@@]5(C)C=C(C#N)C(=O)C(C)(C)[C@@H]5CC[C@@]4(C)[C@]2(C)CC3)cn1` registered an IC50 with RAW264.7 of 1.4 nM. Further, the CD in data set [1] was determined as 0.4 nM. For the same molecule, in data set [2], the result was Active. Moreover, in data set [3], the Stability is 3 yr.

Regarding `CC1(C)CC[C@]2(C(=O)n3ccnc3C#Cc3ccccc3)CC[C@]3(C)[C@H](C(=O)C=C4[C@@]5(C)C=C(C#N)C(=O)C(C)(C)[C@@H]5CC[C@]43C)[C@@H]2C1`, half-maximal inhibition with RAW264.7 (IC50) required 4 nM. Moreover, in data set [1], the CD amounted to 1.2 nM. Moreover, in data set [2], the outcome was Active. In data set [3], this molecule came in with a Stability of 3 yr.

In the data set with RAW264.7, `CC1(C)CC[C@]2(C(=O)O)CC[C@]3(C)[C@H](C(=O)C=C4[C@@]5(C)C=C(C#N)C(=O)C(C)(C)[C@@H]5CC[C@]43C)[C@@H]2C1` [BARDOXOLONE] displayed an IC50 of 11 nM. The CD in data set [1] is 3 nM.

As to `C#Cc1nccn1C(=O)[C@]12CCC(C)(C)C[C@H]1[C@H]1C(=O)C=C3[C@@]4(C)C=C(C#N)C(=O)C(C)(C)[C@@H]4CC[C@@]3(C)[C@]1(C)CC2`, the IC50 in the data set with RAW264.7 stood at 2.3 nM. Further, the CD in data set [1] came to 0.9 nM. Further, the result in data set [2] was Active. In addition, the Stability in data set [3] is 3 yr.

Source of the values: ChEMBL document CHEMBL1759875, “Synthesis and biological evaluation of 1-[2-cyano-3,12-dioxooleana-1,9(11)-dien-28-oyl]-4-ethynylimidazole. A novel and highly potent anti-inflammatory and cytoprotective agent” (Bioorg Med Chem Lett, 2011).
